Source: PubChem BioAssay AID2626 (Vanderbilt High Throughput Screening Facility, 2010)
Active and inactive are the calls of the source.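 Rule for the calls: active = response above about half the acetylcholine maximum when tested at 10 µM with a low acetylcholine dose; inactive = response below half the acetylcholine maximum.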

Biological target: Muscarinic acetylcholine receptor M1 (Rattus norvegicus) (UniProt P08482)
Test: rat M1 positive allosteric modulators, single dose, ACh EC20, CHO cells (AID 2626)
Settings: CHO rM1 cells, calcium response with ACh EC20; at 10 µM; stronger effect = higher value
Method in brief: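 material = CHO cells expressing rat M1 muscarinic acetylcholine receptor | compound dosing = single fixed 10 µM compound concentration | also added = acetylcholine at submaximal, roughly EC20 concentration | read-out basis = potentiation of the EC20 acetylcholine response by compound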

Muscarinic acetylcholine receptor M1 (Rattus norvegicus), sequence (P08482 whole entry, looked up): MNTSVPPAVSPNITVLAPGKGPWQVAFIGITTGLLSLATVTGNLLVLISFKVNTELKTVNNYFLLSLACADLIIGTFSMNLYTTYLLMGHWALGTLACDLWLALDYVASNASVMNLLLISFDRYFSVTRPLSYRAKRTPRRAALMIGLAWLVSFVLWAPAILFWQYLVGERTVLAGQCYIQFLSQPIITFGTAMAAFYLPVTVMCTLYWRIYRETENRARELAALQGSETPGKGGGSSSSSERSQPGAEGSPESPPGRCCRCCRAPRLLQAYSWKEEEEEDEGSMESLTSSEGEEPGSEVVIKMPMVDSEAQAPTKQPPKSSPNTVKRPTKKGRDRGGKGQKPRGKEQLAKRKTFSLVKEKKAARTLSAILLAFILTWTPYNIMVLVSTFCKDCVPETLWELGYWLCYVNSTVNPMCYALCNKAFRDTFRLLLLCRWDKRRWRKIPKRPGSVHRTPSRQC

Compound: Cc1cc(NC(=O)CS(=O)(=O)c2cn(Cc3ccc(OC(F)(F)F)cc3)c3ccccc23)no1
- % of ACh max response (PAM): 28.7% (inactive)

Compound: O=C(O)CS(=O)(=O)c1cn(Cc2cc(Br)ccc2F)c2ccccc12
- % of ACh max response (PAM): 18.1% (inactive)

Compound: Cc1cc(NC(=O)CS(=O)(=O)c2cn(Cc3cccc(C#N)c3)c3ccccc23)no1
- % of ACh max response (PAM): 52.7%

Compound: Cc1cc(NC(=O)CSc2cn(Cc3cccc(Br)c3)c3ccccc23)no1
- % of ACh max response (PAM): 26.9% (inactive)

Compound: Cc1cc(NC(=O)C(Cc2cccc(Cl)c2)S(=O)(=O)c2cn(Cc3cccc(Cl)c3)c3ccccc23)no1 (stereo not drawn)
- % of ACh max response (PAM): 42.1% (inactive)

Compound: COc1ccccc1Cn1cc(S(=O)(=O)CC(=O)Nc2cc(C)on2)c2ccccc21
- % of ACh max response (PAM): 30.6% (inactive)

Compound: CS(=O)(=O)c1cn(Cc2ccccc2Cl)c2ccccc12
- % of ACh max response (PAM): 26.3% (inactive)

Compound: Cc1cc(NC(=O)CS(=O)c2cn(Cc3cccc(Cl)c3)c3ccccc23)no1 (stereo not drawn)
- % of ACh max response (PAM): 72.4%

Compound: Cc1cc(NC(=O)CS(=O)(=O)c2cn(Cc3cccc(-c4ccc(Cl)nc4)c3)c3ccccc23)no1
- % of ACh max response (PAM): 26.4% (inactive)

Compound: Cc1cc(NC(=O)CS(=O)(=O)c2cn(Cc3ccc(F)nc3)c3ccccc23)no1
- % of ACh max response (PAM): 41.2% (inactive)

Compound: Cc1cc(NC(=O)CS(=O)(=O)c2cn(Cc3cccc(-c4ccc(N5CCOCC5)nc4)c3)c3ccccc23)no1
- % of ACh max response (PAM): 18.5% (inactive)

Compound: Cc1cc(NC(=O)CSc2c[nH]c3ccccc23)no1
- % of ACh max response (PAM): 28.8% (inactive)

Compound: Cc1cc(NC(=O)C(C)S(=O)(=O)c2cn(Cc3cc(Br)ccc3F)c3ccccc23)no1 (stereo not drawn)
- % of ACh max response (PAM): 19.7% (inactive)

Compound: Cc1cc(NC(=O)CS(=O)(=O)c2cn(Cc3cc(Br)cc(Br)c3)c3ccccc23)no1
- % of ACh max response (PAM): 12.7% (inactive)

Compound: Cc1cc(NC(=O)CS(=O)(=O)c2cn(Cc3cccc(-c4cnn(CC(C)C)c4)c3)c3ccccc23)no1
- % of ACh max response (PAM): 24.4% (inactive)

Compound: Cc1cc(NC(=O)CS(=O)(=O)c2cn(Cc3ccc(F)c(Br)c3)c3ccccc23)no1
- % of ACh max response (PAM): 24% (inactive)

Compound: COC(=O)CS(=O)(=O)c1cn(Cc2cc(Br)ccc2F)c2ccccc12
- % of ACh max response (PAM): 7.5% (inactive)

Compound: Cc1cc(NC(=O)CSc2cn(Cc3ccccc3Cl)c3ccccc23)no1
- % of ACh max response (PAM): 26.7% (inactive)

Compound: Cc1cc(NC(=O)CS(=O)(=O)c2cn(Cc3cccc(-c4ccc(N5CCCC5)nc4)c3)c3ccccc23)no1
- % of ACh max response (PAM): 33.3% (inactive)

Compound: Cc1cc(NC(=O)C(Cc2ccc(F)cc2F)S(=O)(=O)c2cn(Cc3ccc(F)cc3F)c3ccccc23)no1 (stereo not drawn)
- % of ACh max response (PAM): 38.5% (inactive)

Compound: Cc1cc(NC(=O)CS(=O)(=O)c2cn(Cc3ccc(F)cc3F)c3ccccc23)no1
- % of ACh max response (PAM): 51.6%

Compound: Cc1cc(NC(=O)C(Cc2ccccc2F)S(=O)(=O)c2cn(Cc3ccccc3F)c3ccccc23)no1 (stereo not drawn)
- % of ACh max response (PAM): 44.5% (inactive)

Compound: Cc1cc(NC(=O)C(C)S(=O)(=O)c2cn(Cc3cc(Br)cc(Br)c3)c3ccccc23)no1 (stereo not drawn)
- % of ACh max response (PAM): 17.7% (inactive)

Compound: COc1ccc(Cn2cc(S(=O)(=O)CC(=O)Nc3cc(C)on3)c3ccccc32)cc1
- % of ACh max response (PAM): 54.8%

Compound: O=C(CS(=O)(=O)c1cn(Cc2cc(Br)ccc2F)c2ccccc12)Nc1ccccc1
- % of ACh max response (PAM): 13.9% (inactive)

Compound: Cc1cc(NC(=O)CS(=O)(=O)c2cn(Cc3ccc4c(c3)OCO4)c3ccccc23)no1
- % of ACh max response (PAM): 35.8% (inactive)

Compound: Cc1cc(NC(=O)CS(=O)(=O)c2cn(Cc3ccc(Br)cc3F)c3ccccc23)no1
- % of ACh max response (PAM): 27.7% (inactive)

Compound: Cc1cc(NC(=O)C(Cc2ccc(OC(F)(F)F)cc2)S(=O)(=O)c2cn(Cc3ccc(OC(F)(F)F)cc3)c3ccccc23)no1 (stereo not drawn)
- % of ACh max response (PAM): 28.7% (inactive)

Compound: Cc1cc(NC(=O)CS(=O)(=O)c2cn(Cc3ccccc3F)c3ccccc23)no1
- % of ACh max response (PAM): 52.9%

Compound: Cc1cc(NC(=O)CS(=O)(=O)c2cn(Cc3ccc(C(F)(F)F)cc3)c3ccccc23)no1
- % of ACh max response (PAM): 30.4% (inactive)

Compound: Cc1cc(NC(=O)CS(=O)(=O)c2c[nH]c3ccccc23)no1
- % of ACh max response (PAM): 29% (inactive)

Compound: Cc1cc(NC(=O)CS(=O)(=O)c2cn(Cc3cccc(-c4ccc(N5CCNCC5)nc4)c3)c3ccccc23)no1
- % of ACh max response (PAM): 43.6% (inactive)

Compound: Cc1cc(NC(=O)CS(=O)(=O)c2cn(Cc3ccc(Cl)cc3)c3ccccc23)no1
- % of ACh max response (PAM): 30.8% (inactive)
